In ChEMBL document CHEMBL1149490, “SAR of biphenyl carboxamide ligands of the human melanin-concentrating hormone receptor 1 (MCH R1): discovery of antagonist SB-568849” (Bioorg Med Chem Lett, 2006):
Values after ≈ are worked out from the molar mass of the structure shown. Active and inactive are the calls of the source. The rule behind the calls is not given here.

How the values were obtained:
[1] = target: T1, Melanin-concentrating hormone receptor 1 (Homo sapiens, UniProt Q99705); test: Displacement of radiolabeled iodo-MCH from human MCHR1 expressed in HEK293 cells; type: cell-based
T1 sequence (Q99705 whole entry): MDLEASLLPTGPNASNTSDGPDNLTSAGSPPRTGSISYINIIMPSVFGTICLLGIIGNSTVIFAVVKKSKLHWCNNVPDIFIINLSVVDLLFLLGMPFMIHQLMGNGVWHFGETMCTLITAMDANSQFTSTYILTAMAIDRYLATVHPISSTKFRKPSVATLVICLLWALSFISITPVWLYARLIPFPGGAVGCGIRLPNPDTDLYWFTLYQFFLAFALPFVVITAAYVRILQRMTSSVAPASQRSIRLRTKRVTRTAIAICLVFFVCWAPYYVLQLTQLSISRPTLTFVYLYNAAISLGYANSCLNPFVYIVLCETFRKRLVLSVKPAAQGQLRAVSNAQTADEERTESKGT

Liver microsomes = test: Intrinsic clearance in rat liver microsome; type: ADME
Procedure, shortened: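 Rat liver microsomes at 0.5 mg/mL protein, starting compound 0.5 µM. Compound loss followed as a concentration-time profile. First-order rate constant K taken from the profile; CLi = K·V, scaled and given in mL/min/g liver.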

[2] = target: T2, 5-hydroxytryptamine receptor 2C (Homo sapiens, UniProt P28335); test: Binding affinity to 5HT2C receptor
T2 sequence (P28335 whole entry): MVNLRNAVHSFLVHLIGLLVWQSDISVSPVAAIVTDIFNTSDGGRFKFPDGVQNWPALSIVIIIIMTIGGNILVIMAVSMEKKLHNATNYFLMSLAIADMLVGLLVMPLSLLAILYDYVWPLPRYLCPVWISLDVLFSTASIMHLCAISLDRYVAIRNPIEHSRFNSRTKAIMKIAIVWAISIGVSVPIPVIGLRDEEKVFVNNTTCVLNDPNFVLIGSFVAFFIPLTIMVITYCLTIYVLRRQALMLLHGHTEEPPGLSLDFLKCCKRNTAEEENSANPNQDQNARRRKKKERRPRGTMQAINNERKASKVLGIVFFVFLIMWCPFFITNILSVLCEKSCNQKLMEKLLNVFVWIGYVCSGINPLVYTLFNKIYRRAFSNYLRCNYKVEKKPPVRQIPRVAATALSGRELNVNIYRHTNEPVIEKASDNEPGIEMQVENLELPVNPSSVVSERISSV

[3] = Ratio of drug level in brain against blood in rat 0.3 mg/kg/hr, iv; type: ADME, organism-based; set-up: route intravenous; conditions: read-out: BBR
Procedure, shortened: (§1)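 Rats given compound dissolved in 2% (v/v) DMSO in 5% (w/v) aqueous dextrose by constant iv infusion over 12 h, target 0.3 mg free base/kg/h, for steady-state brain:blood measurement. Blood clearance is the initial elimination rate from blood per unit body mass after this iv dosing.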

[4] = Clearance in rat at 0.3 mg/kg/hr, iv; type: ADME, organism-based; set-up: route intravenous; conditions: in vivo; procedure, shortened: as §1
[5] = Solubility of the compound; type: physicochemical
[6] = target: T1, Melanin-concentrating hormone receptor 1; test: Antagonist activity at human MCHR1 expressed in HEK293 cells assessed as inhibition of MCH-stimulated calcium mobilization; type: functional, cell-based
Procedure, shortened: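 Stably transfected HEK293 cells re-seeded on poly-D-lysine and grown 24 h, loaded with fluorescent indicator in assay buffer plus probenecid, washed, then exposed to compound for 30 min. FLIPR readings taken before and after an EC80 concentration of MCH. Apparent pKb fitted to the MCH response with a 4-parameter logistic equation.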

[7] = AUC in Sprague-Dawley rat; type: ADME, organism-based; conditions: plasma
Procedure, shortened: (§2)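 Cannulated Sprague-Dawley rats (n ≥ 3), crossover over two study days: iv infusion of buffered compound at 10 mL/kg/h, target 1.0 mg pfb/kg, blood sampled up to 24 h. After ≥2 days recovery, oral gavage of a suspension in aq methylcellulose (1.5 mg pfb/mL, 2 mL/kg), target 3 mg pfb/kg, blood sampled pre-dose and up to 27 h.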

[8] = Oral bioavailability in Sprague-Dawley rat; type: ADME, organism-based; conditions: in vivo; procedure, shortened: as §2
[9] = target: Melanin-concentrating hormone receptor (Homo sapiens) (UniProt Q969V1+Q99705); test: Antagonizing effect on MCH-stimulated CRF release in rat hypothalamus; type: functional, tissue-based; conditions: target entry is the homologue from another species
Melanin-concentrating hormone receptor (Homo sapiens), sequence (Q969V1 whole entry, looked up): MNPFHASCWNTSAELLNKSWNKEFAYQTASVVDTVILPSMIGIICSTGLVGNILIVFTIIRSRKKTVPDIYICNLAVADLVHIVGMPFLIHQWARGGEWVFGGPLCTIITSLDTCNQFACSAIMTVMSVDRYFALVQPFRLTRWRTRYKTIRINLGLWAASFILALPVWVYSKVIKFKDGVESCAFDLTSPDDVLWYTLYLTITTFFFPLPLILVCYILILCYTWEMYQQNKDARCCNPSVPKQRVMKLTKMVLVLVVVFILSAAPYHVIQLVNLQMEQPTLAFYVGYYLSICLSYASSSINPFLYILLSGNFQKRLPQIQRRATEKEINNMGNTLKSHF
Melanin-concentrating hormone receptor (Homo sapiens), sequence (Q99705 whole entry, looked up): as the sequence (Q99705 whole entry) above

[10] = Solubility in artificial cerebrospinal fluid; type: physicochemical
[11] = Solubility in water; type: physicochemical

COc1cc(N(C)S(=O)(=O)c2ccc(-c3ccccc3)cc2)ccc1OCCN(C(C)C)C(C)C
Ki [1]: > 10000 nM

COc1cc(NC(=O)c2ccc(-c3ccccc3C)cc2)ccc1OCCN(C(C)C)C(C)C
Ki [1]: 39.8 nM

COc1cc(NC(=O)c2cccc(-c3ccccc3)c2)ccc1OCCN(C(C)C)C(C)C
Ki [1]: 5010 nM

CCN(CC)CCOc1ccc(NC(=O)c2ccc(-c3ccccc3)cc2)cc1OC
CL (Liver microsomes): 4 mL/min/g | Ki [1]: 31.6 nM

Cc1cc(NC(=O)c2ccc(-c3ccccc3)cc2)ccc1OCCN(C(C)C)C(C)C
Ki [1]: 63.1 nM

COc1cc(NC(=O)c2ccc(C3CCCCC3)cc2)ccc1OCCN(C(C)C)C(C)C
Ki [1]: 25.1 nM

CCN(CC)CCOc1ccc(NC(=O)c2ccc(-c3ccccc3)cc2)cc1C(C)O (stereo not given)
Ki [1]: 251 nM

COc1cc(NC(=O)c2ccc(-c3ccccc3)cc2C)ccc1OCCN(C(C)C)C(C)C
Ki [1]: 126 nM

COc1cc(NC(=O)c2ccc(-c3ccccc3)cc2)ccc1OCCN1CCCCC1
Ki [1]: 39.8 nM

COc1cc(NC(=O)c2cccc(C(=O)c3ccccc3)c2)ccc1OCCN(C(C)C)C(C)C
Ki [1]: > 10000 nM

COc1cc(NC(=O)c2ccc(-c3ccccc3)cc2)ccc1OCCN(C(C)C)C(C)C
Ki [2]: 158 nM | Kp [3]: 2.7 | clearance [4]: 67 mL/min/kg | solubility [5]: 4 µg/mL (≈ 8.96 µM) | pKb [6]: 7.5 | CL (Liver microsomes): 9 mL/min/g | Ki [1]: 31.6 nM

CCN(CC)CCOc1ccc(N(C)C(=O)c2ccc(-c3ccc(C(F)(F)F)cc3)cc2)cc1OC
AUC [7]: 2.37 µM·h | Kp [3]: 1 | bioavailability [8]: 30% | Activity [9]: Active | clearance [4]: 16 mL/min/kg | CL (Liver microsomes): 4 mL/min/g | Ki [1]: 20 nM

COc1cc(N(C)C(=O)c2cccc(Oc3ccccc3)c2)ccc1OCCN(C(C)C)C(C)C
Ki [1]: 398 nM

COc1cc(NC(=O)c2ccc(C(C)(C)C)cc2)ccc1OCCN(C(C)C)C(C)C
Ki [1]: > 10000 nM

COc1cc(NC(=O)c2ccc(-c3ccccc3)cc2)ccc1OCCN(C)Cc1ccccc1
Ki [1]: 50.1 nM

CCc1cc(NC(=O)c2ccc(-c3ccccc3)cc2)ccc1OCCN(CC)CC
Ki [1]: 50.1 nM

COc1cc(NC(=O)c2ccc(-c3ccc(C(F)(F)F)cc3)cc2)ccc1OCCN(C(C)C)C(C)C
Ki [1]: 79.4 nM

CCN(CC)CCOc1ccc(N(C)C(=O)c2ccc(-c3ccccc3)cc2)cc1OC
Kp [3]: 0.1 | clearance [4]: 51 mL/min/kg | CL (Liver microsomes): 5 mL/min/g | Ki [1]: 20 nM

CC(C)N(CCOc1ccc(NC(=O)c2ccc(-c3ccccc3)cc2)cc1F)C(C)C
Ki [1]: 398 nM

COc1cc(NC(=O)c2ccc(-c3cccc(C(F)(F)F)c3)cc2)ccc1OCCN(C(C)C)C(C)C
Ki [1]: 251 nM

COc1cc(NS(=O)(=O)c2ccc(-c3ccccc3)cc2)ccc1OCCN1CCCC1
Ki [1]: > 10000 nM

Cc1cc(OCCN(C(C)C)C(C)C)ccc1NC(=O)c1ccc(-c2ccccc2)cc1
Ki [1]: 25.1 nM

CC(C)N(CCOc1ccc(NC(=O)c2ccc(-c3ccccc3)cc2)cc1)C(C)C
Ki [1]: 63.1 nM

COc1cc(NC(=O)c2ccc(Br)cc2)ccc1OCCN(C(C)C)C(C)C
Ki [1]: > 6310 nM

COc1cc(N(C)C(=O)c2ccc(C3CCCCC3)cc2)ccc1OCCN(C(C)C)C(C)C
Ki [1]: 100 nM

COc1cc(N(C)C(=O)c2ccc(-c3ccccc3)cc2)ccc1OCCN(C(C)C)C(C)C
solubility [10]: > 500 µg/mL | solubility [11]: > 500 µg/mL | CL (Liver microsomes): 19 mL/min/g | Ki [1]: 15.8 nM

COc1cc(NC(=O)c2cccc(Cc3ccccc3)c2)ccc1OCCN(C(C)C)C(C)C
Ki [1]: 158 nM

COc1cc(N(C)C(=O)c2ccc(-c3ccccc3)cc2)ccc1OCCN1CCCC1
Kp [3]: 0.1 | clearance [4]: 57 mL/min/kg | CL (Liver microsomes): 2 mL/min/g | Ki [1]: 20 nM

COc1cc(N(C)C(=O)c2ccc(Cc3ccccc3)cc2)ccc1OCCN(C(C)C)C(C)C
Ki [1]: 79.4 nM

COc1cc(NC(=O)c2ccc(Oc3ccccc3)cc2)ccc1OCCN(C(C)C)C(C)C
Ki [1]: 200 nM

CCN(CC)CCOc1ccc(N(CC)C(=O)c2ccc(-c3ccccc3)cc2)cc1OC
Ki [1]: 251 nM

COc1cc(NC(=O)c2ccc(-c3ccccc3)cc2)ccc1OCCN1CCCC1
CL (Liver microsomes): 2 mL/min/g | Ki [1]: 31.6 nM

COc1cc(NC(=O)c2cccc(Oc3ccccc3)c2)ccc1OCCN(C(C)C)C(C)C
Ki [1]: 79.4 nM

COc1cc(NC(=O)c2ccc(-c3ccccc3)c(C)c2)ccc1OCCN(C(C)C)C(C)C
Ki [1]: 158 nM

COc1cc(NC(=O)c2ccc(-c3ccccc3)cc2)ccc1OCCN(C)C
Ki [1]: 50.1 nM

CCN(CC)CCOc1ccc(NC(=O)c2ccc(-c3ccccc3)cc2)cc1C(C)=O
Ki [1]: 31.6 nM

COc1cc(NC(=O)c2ccccc2)ccc1OCCN(C(C)C)C(C)C
Ki [1]: > 10000 nM
